Measurements reported in ChEMBL document CHEMBL1152618, “PET-compatible endothelin receptor radioligands: synthesis and first in vitro and in vivo studies” (Bioorg Med Chem, 2009).
One block for each compound: values may come before it.

Experiments:
[1] = biological target: T1, Endothelin receptor type B (Mus musculus, UniProt P48302); assay: Displacement of [125I]ET1 from endothelin B receptor in DBA mouse microsomes; parameters: species or system Microsome
T1 sequence (P48302 whole entry): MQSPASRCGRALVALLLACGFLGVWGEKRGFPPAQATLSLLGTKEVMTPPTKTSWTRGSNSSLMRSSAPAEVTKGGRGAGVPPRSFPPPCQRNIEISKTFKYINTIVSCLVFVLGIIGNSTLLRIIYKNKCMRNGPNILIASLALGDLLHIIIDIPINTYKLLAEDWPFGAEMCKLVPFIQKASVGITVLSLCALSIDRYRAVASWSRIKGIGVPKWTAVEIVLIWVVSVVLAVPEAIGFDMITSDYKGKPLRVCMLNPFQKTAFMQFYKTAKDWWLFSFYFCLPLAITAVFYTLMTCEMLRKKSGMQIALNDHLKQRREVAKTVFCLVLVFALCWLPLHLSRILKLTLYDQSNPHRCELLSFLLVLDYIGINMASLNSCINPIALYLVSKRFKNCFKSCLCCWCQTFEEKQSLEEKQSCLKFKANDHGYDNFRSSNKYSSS
In short: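 Ventricular microsomes from DBA mice were prepared by homogenization and differential centrifugation in EDTA/HEPES/benzamidine buffers (pH 7.4). 10 µg membranes were incubated with 40 pM [125I]ET-1 and competitor (10 pM–100 µM) in Tris-HCl/154 mM NaCl/ascorbic acid (pH 7.4) at 37 °C for 4 h. Samples were filtered on GF/B and gamma counted. A two-site nonlinear fit gave the low-affinity IC50, which was converted to Ki by Cheng–Prusoff (KD 208 pM).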

[2] = Biodistribution in C57BL/6 mouse duodenal content assessed as drug uptake index at 0.3 to 1 mmol/kg, iv after 30 mins; format: ADME, organism-based; settings: in vivo, 0.5 h, in the assay text read “0.3 to 1 nmol/kg” for “0.3 to 1 mmol/kg”
In short: (§1)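 Adult C57BL/6 mice (male and female, 25–30 g), tail-vein cannulated under isoflurane/N2O/O2, allowed ~1 h recovery, conscious under light restraint. [18F]tracer 0.2–2.0 MBq (0.3–1.0 nmol/kg) given as iv bolus. Killed by iv pentobarbitone 200 mg/kg at 30 min. Duodenal contents were moved directly into weighed vials, and duodenal wall was blotted. Gamma counting. Uptake index = (cpm/g tissue)/(cpm injected/g body weight).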

[3] = Biodistribution in C57BL/6 mouse duodenal wall content assessed as drug uptake index at 0.3 to 1 mmol/kg, iv after 30 mins; format: ADME, organism-based; settings: in vivo, 0.5 h, in the assay text read “0.3 to 1 nmol/kg” for “0.3 to 1 mmol/kg”; in short: as §1
[4] = test system: Plasma; assay: Protein binding in Wistar rat plasma at 19 MBq; format: ADME, cell-free
In short: (§2)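 Plasma from one anesthetized male Wistar rat (350 g), taken by cardiac puncture and stored at −20 °C overnight. 0.5 ml samples were incubated with 19 MBq [18F]tracer at 37 °C for 1, 2.5, 20 and 60 min. Protein was precipitated with ice-cold acetonitrile and centrifuged. Pellet and supernatant radioactivity were measured for protein binding. Supernatant was analyzed by gradient radio-RP-HPLC (C18, water/acetonitrile with 0.1% TFA).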

[5] = test system: Plasma; assay: Stability in Wistar rat plasma assessed as compound remaining at 19 MBq; format: ADME, cell-free; in short: as §2
[6] = test system: Rattus norvegicus; assay: Stability in Wistar rat assessed as compound remaining at 40 MBq, iv after 2.5 mins; format: ADME, organism-based; settings: in vivo
In short: (§3)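 Single rat given 40 MBq [18F]tracer as an iv tail-vein bolus. Blood (600–800 µl) was drawn from a tail-artery catheter at 2.5, 10, 20 and 60 min and centrifuged to plasma. Proteins were precipitated with ice-cold acetonitrile. Supernatant was spiked with 10 µg unlabeled reference and analyzed by radio-RP-HPLC.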

[7] = test system: Rattus norvegicus; assay: Stability in Wistar rat assessed as compound remaining at 40 MBq, iv after 10 mins; format: ADME, organism-based; settings: in vivo; in short: as §3
[8] = test system: Plasma; assay: Stability in C57BL/6 mouse plasma assessed as compound remaining after 5 mins; format: ADME, cell-free
In short: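 C57BL/6 mice (adult, both sexes) were prepared as for biodistribution and given [18F]tracer as a 100 µl tail-vein bolus. Killed by iv pentobarbitone at 5 or 20 min. Cardiac blood was centrifuged, and plasma from two mice was pooled. After acetonitrile protein precipitation, supernatant was spiked with 10 µg unlabeled reference and analyzed by radio-RP-HPLC.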

[9] = Drug level in C57BL/6 mouse bile at 6.6 MBq, iv after 3 to 4 mins; format: ADME, organism-based; settings: in vivo
In short: (§4)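 Female C57BL/6 mice (22–23 g) under isoflurane 2% anesthesia with tail-vein catheters were imaged two at a time in a quadHIDAC small-animal PET scanner. [18F]tracer (6.6 MBq in 100 µl, saline flush) was injected 30 s after acquisition start. List-mode data were collected for 2 h and reconstructed iteratively. Radioactivity (cps/ml) was read from ROIs over organs in five coronal planes.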

[10] = Drug level in C57BL/6 mouse urine at 6.6 MBq, iv after 5 to 60 mins; format: ADME, organism-based; settings: in vivo; in short: as §4
[11] = test system: Plasma; assay: Stability in plasma assessed as compound remaining after 20 mins

Ki [1]: 1.26 nM
Structure (SMILES): COc1ccc(C2(O)OC(=O)C(c3ccc4c(c3)OCO4)=C2Cc2cc(OC)c(OC)c(OCCOS(=O)(=O)c3ccc(C)cc3)c2)cc1 (stereo unspecified)

Ki [1]: 170 nM
Structure (SMILES): COc1ccc(C2(O)OC(=O)C(c3ccc4c(c3)OCO4)=C2Cc2cc(OC)c(OC)c(OCCBr)c2)cc1 (stereo unspecified)

Ki [1]: 240 nM
Structure (SMILES): COc1ccc(C2(O)OC(=O)C(c3ccc4c(c3)OCO4)=C2Cc2cc(OC)c(OC)c(OCCF)c2)cc1 (stereo unspecified)

Ki [1]: 72 nM
Structure (SMILES): COc1cc(CC2=C(c3ccc4c(c3)OCO4)C(=O)OC2(O)c2ccc(OCCBr)cc2)cc(OC)c1OC (stereo unspecified)

Ki [1]: 98 nM
Structure (SMILES): COc1cc(CC2=C(c3ccc4c(c3)OCO4)C(=O)OC2(O)c2ccc(OCCF)cc2)cc(OC)c1OC (stereo unspecified)

Drug uptake [2]: 33
Drug uptake [3]: 9
PPB [4]: 4.6%
Stability [5]: Stable
Stability [6]: Stable
Stability [7]: Stable
Stability [8]: Stable
Drug uptake [9]: 6000 cps/ml
Drug uptake [10]: 200 cps/ml
Stability [11]: Stable
Structure (SMILES): COc1ccc(C2(O)OC(=O)C(c3ccc4c(c3)OCO4)=C2Cc2cc(OC)c(OC)c(OCC[18F])c2)cc1 (stereo unspecified)

Ki [1]: 96 nM
Structure (SMILES): COc1cc(CC2=C(c3ccc4c(c3)OCO4)C(=O)OC2(O)c2ccc(OCCOS(=O)(=O)c3ccc(C)cc3)cc2)cc(OC)c1OC (stereo unspecified)
